An excerpt weighted towards active compounds, which were near 6.4% of everything screened.
Jurkat viability – cytotoxicity toward Jurkat cells; inhibition, % at 4 µM; Jurkat E6.1 viability, ATP luminescence, 48 h; AID 463; actives 1.2% (n = 56,000);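 active = inhibition above the mean inhibition of all tested compounds plus 3 SD, cut at about 28% in these data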
tolC growth inh – E. coli tolC mutant growth inhibition; growth inhibition, % at 10 µM (by protocol); actives 2.2% (n = 65,000); E. coli BW25113 tolC mutant growth, OD615; AID 573;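 active = growth inhibition at or above a cutoff equal to the mean over every tested compound plus 3 SD, cut at about 60% in these data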;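 note: growth measured after 20 h incubation at 37 °C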
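Test system: E. coli BW25113 ΔtolC::kan bacteria | Medium: Kanamycin-containing LB broth (50 µg/mL) | Dosing: One dose of 10 µM final | Times: 20 h incubation with compound, 37 °C | Detection: Optical density read at 615 nm | Read-out basis: Percent growth inhibition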
HUVEC inhibit – human endothelial cell proliferation inhibition. HUVEC proliferation, CellTiter-Glo luminescence, 72 h; stronger effect = lower value. viability, % at 10 µM (by protocol). actives 1.1% (n = 86,000). AID 648;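 active = viability at or below 30%; inactive = viability above 30%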;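 note: 100% = median luminescence of DMSO-only cell control wells on each plate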
H69AR growth 86K – growth inhibitors of human H69AR lung tumor cells | H69AR lung tumor viability, ATP luminescence, 72 h; stronger effect = lower value | viability, % at 10 µM | actives 6% (n = 85,000);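 active = viability at or below 40%; inactive = viability above 40%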;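 note: multidrug resistant small cell line overexpressing MRP-1 efflux transporter; 100% = mean luminescence of untreated control wells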
E coli WT exp – growth inhibitors of E. coli BW25113 wild type; actives 0.15% (n = 98,000); OD600 absorbance; growth inhibition, % at 100 µM;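 active = growth inhibition above about 50% at one test dose, limit read from the data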;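 note: growth measured after 20 h incubation at 37 °C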
Fibroblast inh – blocks proliferation of human lung fibroblasts. AID 719. LL 47 human lung fibroblast viability, ATP luminescence; stronger effect = lower value. actives 1.1% (n = 85,000). viability, % at 10 µM;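 active = viability at or below 50% in the single dose screen; inactive = viability above 50%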;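 note: compound exposure lasted 72 h before the ATP readout; 100% = median luminescence of untreated cell-only wells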
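Test system: LL 47 human lung fibroblasts; Quantity: 1,150 cells/well; Buffer or medium: IMEM plus 15% FBS; Dosing: tenfold compound dosing solution, DMSO at 0.1%; Timing: overnight cell rest, 72 h compound treatment at 37 °C; Detection: ATP-based CellTiter-Glo luminescent readout; Read-out basis: viability percentage against median untreated-cell control; Controls: cell-only wells, no compound.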
Starred values were filed as active, the others as inactive; x = not tested or not shown.

SMILES	Jurkat viability	tolC growth inh	HUVEC inhibit	H69AR growth 86K	E coli WT exp	Fibroblast inh
Cc1ccc(C(=O)Nc2ccccc2N2CCN(C(=O)C(C)C)CC2)cc1	2	-7	94	81	1	104
COc1cccc2sc(Nc3nnc(-c4ccccc4Cl)o3)nc12	67*	-11	2.4*	27*	2	41*
CCN(CC)S(=O)(=O)c1ccc(NC(=O)c2cccc3c2C(=O)N(CCOC)C3)cc1	-12	-19	x	x	x	x
CC(C)C(c1nnnn1C1CCCC1)N1CCCc2ccccc21 (centres undefined)	7	74*	112	96	-13	94
CN(C)CCNc1ncnc2c1sc1nc(N3CCOCC3)c3c(c12)CC(C)(C)SC3	x	x	17*	94	12	16*
CCOC(=O)C1=C(C)NC(=O)NC1c1c(C)nn(-c2ccccc2)c1Cl (centres undefined)	-7	3	89	81	0	97
N/C(=N\OS(=O)(=O)c1cc(Cl)ccc1Cl)c1ccncc1	x	x	100	96	2	103
COc1ccc(C2=Nn3c(nnc3C3CCCCC3)SC2)cc1OC	x	x	82	15*	-2	41*
CCCc1nn(C)c2c1C(c1cccnc1)C(C#N)=C(N)O2 (centres undefined)	x	17	107	90	3	99
CC(C)(C)n1nnnc1C(c1cccs1)N1CCCC2(CCCCC2)C1 (centres undefined)	3	35	x	x	0	x
CCOC(=O)c1[nH]c2c(c1C)C(=O)CC(c1ccc(OC)c(OC)c1)C2 (centres undefined)	x	-9	93	98	-10	96
Cc1ccccc1NC(=O)CSC1=C(C#N)C(c2ccsc2)CC(=O)N1 (centres undefined)	x	x	76	17*	4	80
Cc1cc(C(=O)Nc2sc3c(c2C#N)CCC(C(C)(C)C)C3)no1 (centres undefined)	1	8	67	23*	-4	89
Cc1ccc(COn2c(-c3ccc(Cl)cc3Cl)nc3ncccc32)cc1	x	x	83	39*	-9	92
O=C1CCN=C(Nc2ccc(F)cc2)N1Cc1ccccc1	x	-12	103	93	14	108
COc1cc2[nH]c(=O)n3nc(-c4ccccc4)nc3c2cc1OC	x	13	87	46	-12	112
COc1ccc(C(=O)NC2(C(F)(F)F)C(=O)N(Cc3ccco3)C3=C2C(=O)CC(C)(C)C3)cc1OC (centres undefined)	x	x	95	95	3	93
Cc1ccccc1CN(c1ccc(C(=O)N2CCc3ccccc3C2)cc1)S(C)(=O)=O	x	x	101	80	-4	94
COC(=O)C1C(=O)c2c([nH]c(C(=O)OC3CCCC3)c2C)CC1C (centres undefined)	x	-4	90	70	-8	90
CC(C)(C)c1cc(NC(=O)c2cccnc2)no1	-6	-5	95	106	5	98
Cc1cc(NC(=O)CSc2nc3ccccc3c(=O)n2CCCC(=O)NCc2ccccc2)n[nH]1	x	x	88	80	-3	92
O=S(=O)(CCOc1ccccc1)c1nc2ccccc2[nH]1	6	4	78	0.3*	16	85
c1ccc(-n2ncc3c(N4CCN(c5ccccn5)CC4)nc(N4CCCCC4)nc32)cc1	0	3	97	84	x	101
CCOC(=O)/C(=N/Nc1ccccc1)c1csc(Nc2ccccc2)n1	x	x	81	11*	-7	92
CCSc1nc(N)c(C#N)c(-c2ccccc2Cl)c1C#N	x	14	100	37*	-5	99
SMILES	Jurkat viability	tolC growth inh	HUVEC inhibit	H69AR growth 86K	E coli WT exp	Fibroblast inh
CCCCN=C1NC(=O)C(CC(=O)Nc2ccc(Cl)cc2)S1 (centres undefined)	x	x	x	x	-1	x
COc1cccc(C2CC(c3ccccc3OC)n3ncnc3N2)c1 (centres undefined)	-7	14	91	31*	6	91
CCOC(=O)c1c(NC(=O)CSc2nnnn2C)sc(C)c1C	10	20	84	80	-7	96
Cc1ccc(NC(=O)CS(=O)Cc2nc(-c3ccc(C)cc3)oc2C)cc1 (centres undefined)	x	x	106	94	-14	97
Cc1conc1NC(c1cccs1)c1ccc2cccnc2c1O (centres undefined)	30*	0	24*	19*	40	3.1*
O=[N+]([O-])c1cc(S(=O)(=O)C(F)(F)F)ccc1Sc1nc2ccccc2[nH]1	x	x	18*	1.7*	23	12*
COc1ccc(Cn2c(-c3ccco3)nc3oc4ccccc4c(=O)c3c2=O)cc1	0	-31	75	29*	-21	72
C=CCn1c(O)c(C(CC)=Nc2ccccc2NC(=O)CC)c(=O)[nH]c1=O	-15	-15	95	93	-12	90
CCN(CC)S(=O)(=O)c1ccc2oc(C(=O)NC(C)C)c(C)c2c1	x	9	97	29*	4	100
O=C(c1ccc(Cl)c(S(=O)(=O)Nc2ccc(F)cc2)c1)N1CCN(c2ccccn2)CC1	x	x	74	36*	-1	99
N#CC1=C(N)Oc2cc(N)ccc2C1c1ccc(F)cc1 (centres undefined)	x	x	63	14*	7	91
CCc1cccc(NC(=O)Cn2c(=O)oc3cc(S(=O)(=O)N4CCOCC4)ccc32)c1	x	x	121	85	-1	99
Cc1cccc2cc(CN(Cc3nnnn3C3CCCC3)C3CCCCC3)c(=O)[nH]c12	-5	-10	83	78	x	102
CC(Cl)C(=O)c1c(N)n(C)c(=O)n(C)c1=O (centres undefined)	x	x	x	x	-8	x
NC(=S)c1cc2ccc(O)cc2oc1=O	x	x	x	x	24	x
CC1=CC(C)=Nc2ccc(C)cc2N1	0	-20	97	18*	-1	100
CN1CCN(/C=N/C2=C(C#N)C(c3ccccc3)C3=C(CC(C)(C)CC3=O)O2)CC1 (centres undefined)	x	x	86	39*	5	92
Oc1ccc(CNc2ccccc2F)c2cccnc12	3	-3	94	28*	5	74
CC1(C)C(c2ccccn2)=[N+]([O-])C(C)(C)N1O	-3	-18	98	92	3	96
CN(C)S(=O)(=O)N(CC(=O)N(Cc1ccccc1)Cc1ccccc1)c1ccccc1	x	x	85	84	-4	96
COc1cc(NC(=O)C2CCCN(S(=O)(=O)c3cccc4nsnc34)C2)cc(OC)c1 (centres undefined)	-4	-6	x	x	-3	x
CCn1c(=O)c2c(O)cc(=O)oc2c2ccccc21	x	x	x	x	-2	x
Cc1ccsc1/C=C/c1ccc2cccc(O)c2n1	x	x	62	18*	8	45*
COc1ccc(-n2c(=O)c3ccccc3n(CC(=O)NC3CCCCC3)c2=O)cc1	x	x	115	98	-1	110
CC1CCN(CCCNC(=O)c2cc3sccc3n2C)CC1	-2	7	91	76	6	96
CCOC(=O)c1c(NC(=O)CSc2nc(C)cc(C)c2C#N)sc(C(C)=O)c1C	-4	3	38	19*	4	59
CCOc1ccc(S(=O)(=O)Nc2cccc(Cl)c2)cc1	28	73*	55	10*	x	x
COc1cccc(C2c3c(oc4ccc(F)cc4c3=O)C(=O)N2CCCN2CCOCC2)c1 (centres undefined)	-1	-5	104	97	5	111
O=C(NCC(c1cccnc1)N1CCOCC1)c1ccco1 (centres undefined)	x	7	100	94	-7	97
Cc1nn(-c2nc3ccccc3n2Cc2ccccc2)c2c1C(=O)CC(C)(C)C2	3	91*	110	77	-17	94
